According to ChEMBL document CHEMBL1131435, “Biphenylsulfonamide endothelin antagonists: structure-activity relationships of a series of mono- and disubstituted analogues and pharmacology of the orally active endothelin antagonist 2'-amino-N- (3,4-dimethyl-5-isoxazolyl)-4'-(2-methylpropyl)[1, 1'-biphenyl]-2-sulfonamide (BMS-187308)” (J Med Chem, 1998):

Assays:
Endothelin-1 receptor [1] = molecular target: T1, Endothelin-1 receptor (Rattus norvegicus, UniProt P26684); experiment: Ability to inhibit binding of [125I]ET1 to membranes prepared from A10 rat thoracic aorta smooth muscle Endothelin A receptor; type: tissue-based
T1 sequence (P26684 whole entry): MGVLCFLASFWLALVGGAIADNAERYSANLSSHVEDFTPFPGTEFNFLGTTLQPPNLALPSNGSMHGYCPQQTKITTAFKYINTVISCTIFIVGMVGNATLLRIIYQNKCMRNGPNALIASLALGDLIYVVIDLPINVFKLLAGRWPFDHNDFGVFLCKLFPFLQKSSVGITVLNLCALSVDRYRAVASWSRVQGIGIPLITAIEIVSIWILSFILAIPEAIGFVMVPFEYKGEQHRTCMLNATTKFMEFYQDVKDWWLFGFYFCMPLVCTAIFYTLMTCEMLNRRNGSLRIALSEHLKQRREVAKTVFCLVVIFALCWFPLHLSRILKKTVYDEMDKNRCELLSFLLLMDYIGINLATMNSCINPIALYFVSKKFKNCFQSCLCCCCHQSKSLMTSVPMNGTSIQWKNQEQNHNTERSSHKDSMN

[2] = molecular target: T2, Endothelin receptor type B (Rattus norvegicus, UniProt P21451); experiment: Ability to inhibit binding of [125I]-ET-1 to membranes prepared from […] rat cerebellum (Endothelin B receptor); type: tissue-based
T2 sequence (P21451 whole entry): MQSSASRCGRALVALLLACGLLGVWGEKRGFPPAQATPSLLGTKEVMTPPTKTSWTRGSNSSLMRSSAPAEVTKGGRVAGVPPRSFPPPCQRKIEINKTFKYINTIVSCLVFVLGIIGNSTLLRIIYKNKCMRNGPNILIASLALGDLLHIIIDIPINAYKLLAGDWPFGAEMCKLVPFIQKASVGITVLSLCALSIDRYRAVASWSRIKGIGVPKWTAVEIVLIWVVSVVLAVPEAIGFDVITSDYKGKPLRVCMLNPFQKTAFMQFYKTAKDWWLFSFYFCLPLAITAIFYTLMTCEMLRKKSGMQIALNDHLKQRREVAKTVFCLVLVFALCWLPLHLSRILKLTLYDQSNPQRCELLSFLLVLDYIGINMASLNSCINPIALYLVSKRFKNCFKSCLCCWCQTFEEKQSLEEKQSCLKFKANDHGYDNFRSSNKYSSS

[3] = molecular target: Endothelin receptor type B (Rattus norvegicus) (UniProt P21451); experiment: Inhibition of [125I]ET-1 binding to rat cerebellum membranes (Endothelin B receptor) was determined in a radioligand binding assay.
[4] = molecular target: Endothelin-1 receptor (Rattus norvegicus); experiment: Ability to inhibit Endothelin A receptor induced contractions in rabbit carotid artery rings (ETA) was determined in an in vitro functional assay.
Endothelin-1 receptor [5] = molecular target: T1, Endothelin-1 receptor; experiment: Ability to inhibit binding of [125I]ET1 to membranes prepared from A10 rat thoracic aorta smooth muscle (Endothelin A receptor) was determined by radioligand binding assay; type: tissue-based
Procedure, shortened: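 Competition binding of [125I]ET-1 to membranes prepared from A10 rat thoracic aorta smooth muscle cells (ET_A). Data were fitted iteratively to a one- or two-site binding model, and Ki was calculated from the IC50. Values are reported as Ki ± SE.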

Row | SMILES | Ki (Endothelin-1 receptor [1]) [nM] | Ki [2] [nM] | Ki [3] [nM] | other results
1 | Cc1noc(NS(=O)(=O)c2ccccc2-c2ccc(CC(C)C)cc2C(N)=O)c1C | 100 | 12000 |  | 
2 | CNc1cc(CC(C)C)ccc1-c1ccccc1S(=O)(=O)Nc1onc(C)c1C | 14 | 2200 |  | 
3 | Cc1noc(NS(=O)(=O)c2ccccc2-c2ccc(OCc3ccccc3)cc2)c1C | 190 | 8400 |  | 
4 | Cc1noc(NS(=O)(=O)c2ccccc2-c2cccnc2)c1C |  |  | > 200000 | 
5 | CC(C)Cc1ccc(-c2ccccc2S(=O)(=O)Nc2onc3c2CCCC3)cc1 | 24000 | > 200000 |  | 
6 | Cc1noc(NS(=O)(=O)c2ccccc2-c2cc3ccccc3[nH]2)c1C |  |  | 66000 | 
7 | Cc1noc(NS(=O)(=O)c2ccccc2-c2ccccn2)c1C |  |  |  | Ki [4]: 820 nM
8 | Cc1noc(NS(=O)(=O)c2ccccc2-c2ccc(S(=O)(=O)C(C)C)cc2)c1C | 110 | 170000 |  | 
9 | Cc1cnoc1NS(=O)(=O)c1ccccc1-c1ccc(CC(C)C)cc1 | 970 | 100000 |  | 
10 | Cc1noc(NS(=O)(=O)c2cccc(OCC(=O)O)c2-c2ccc(CC(C)C)cc2)c1C | 42 | 4000 |  | 
11 | Cc1noc(NS(=O)(=O)c2ccccc2-c2ccc(CC(C)C)cc2CO)c1C | 20 | 1300 |  | 
12 | Cc1noc(NS(=O)(=O)c2ccccc2-c2ccsc2)c1C |  |  | > 200000 | 
13 | Cc1noc(NS(=O)(=O)c2ccccc2-c2ccc(S(=O)(=O)N(C)C)cc2)c1C | 560 | > 200000 |  | 
14 | Cc1noc(NS(=O)(=O)c2ccccc2-c2c[nH]c3ccccc23)c1C |  |  | > 200000 | 
15 | Cc1noc(NS(=O)(=O)c2ccccc2-c2ccccc2[N+](=O)[O-])c1C | 140 | > 200000 |  | 
16 | Cc1noc(NS(=O)(=O)c2ccccc2-c2ncccn2)c1C |  |  | > 200000 | Ki [4]: 8800 nM
17 | Cc1noc(NS(=O)(=O)c2ccccc2-c2cccs2)c1C |  |  | > 200000 | 
18 | Cc1noc(NS(=O)(=O)c2cccc(O)c2-c2ccc(CC(C)C)cc2)c1C | 5 | 940 |  | 
19 | Cc1noc(NS(=O)(=O)c2ccccc2Br)c1C |  |  |  | Ki (Endothelin-1 receptor [5]): 8000 nM
20 | Cc1noc(NS(=O)(=O)c2cccc3c(N(C)C)cccc23)c1C [BMS-182874] | 55 | > 200000 |  | 
